Source: PubChem BioAssay
This is a sample that favours compounds with a hit; in the whole collection about 4.6% have one here.
MDM2 E3 inh: Mdm2 E3 ligase (human) inhibition; AID 1230; signal enhancement, % at 5 µM; cell-based MDM2 ubiquitination luciferase reporter, 2 h; 0 = plate control, 100 = twice control, blank-subtracted; Q00987; 210,000 compounds, 0.11% hits;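 active = signal enhancement of 30% or more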;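 note: luminescence tracks abundance of the self-degrading MDM2-luciferase fusion protein; higher signal means inhibition of MDM2 E3 ligase activity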
Target sequence (Q00987 whole entry, looked up, the tested form may be a part): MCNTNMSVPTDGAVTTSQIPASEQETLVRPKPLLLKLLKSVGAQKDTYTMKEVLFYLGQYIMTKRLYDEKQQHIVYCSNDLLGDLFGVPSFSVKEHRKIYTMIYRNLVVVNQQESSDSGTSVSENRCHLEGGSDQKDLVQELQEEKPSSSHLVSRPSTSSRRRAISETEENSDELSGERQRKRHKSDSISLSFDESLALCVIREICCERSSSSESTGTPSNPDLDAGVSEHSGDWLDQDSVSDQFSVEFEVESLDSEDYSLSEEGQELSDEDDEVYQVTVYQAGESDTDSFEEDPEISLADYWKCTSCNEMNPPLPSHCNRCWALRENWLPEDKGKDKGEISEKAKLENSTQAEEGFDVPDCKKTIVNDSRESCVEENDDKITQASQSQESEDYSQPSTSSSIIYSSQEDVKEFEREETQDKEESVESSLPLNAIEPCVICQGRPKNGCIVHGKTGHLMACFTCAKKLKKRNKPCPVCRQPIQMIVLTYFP
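Buffer or medium: Cells held in DMEM | Assay system: Stable mammalian line carrying autodegrading MDM2–luciferase fusion reporter | Quantity: 2000 cells/well | Times: 4 h settle plus 2 h compound, 37 °C | Doses: One concentration, 5 µM, with 0.2% DMSO | Technique: Luminescence with SteadyLite reagent, 15 min at room temperature | Benchmarks: Plate controls and plate blanks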
Wee1 degr inh: human Wee1 degradation inhibition, primary screen; AID 1321; reporter increase, % at 5 µM; HeLa Luc-Wee1K328M stability, luciferase luminescence; 100% = proteasome inhibitor MG132 effect; 220,000 compounds, 1.2% hits;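 active = activation above the mean of all tested compounds plus 3 SD, set per screening run, cut at about 8.8% in these data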;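 note: cells exposed to compound for 20 h before luminescence read; 0% = DMSO alone and 100% = MG132 at 30 µM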
p97 ATPase inh: inhibitors of human p97 ATPase. inhibition, % at 8 µM. recombinant p97 ATPase, Kinase-Glo ATP luminescence, 3 h. 220,000 compounds, 0.42% hits. AID 1481; in the data active = inhibition above about 15%;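 note: 0% = DMSO vehicle and 100% = wells lacking enzyme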
APP 5'UTR act: activates APP 5'UTR luciferase reporter. SH-SY5Y APP 5'UTR luciferase reporter, luminescence; zero percent = DMSO vehicle wells. activation, % at 2 µM. 190,000 compounds, 1% hits;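 active = activation above a set limit, based on mean plus 3 SD of controls, cut at about 140% in these data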
STAT1 act: STAT1 signaling activation. NIH 3T3 STAT1-luciferase reporter, IFN-gamma, luminescence; 100% = IFN-gamma alone, no compound. AID 932. activation (% of control), % at 5.5 µM. 200,000 compounds, 2.6% hits;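 active = activation above the screen-wide mean activation plus 3 SD, cut at about 130% in these data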;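 note: raw ratio to IFN-gamma control signal so 100% means no change and 0% no light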
NF-kB expr up: compounds increasing NF-kB expression in human neuronal cells | AID 1239 | NF-kB reporter expression; stronger effect = higher value | 190,000 compounds, 1.6% hits | fold change at 12.5 µM; in the data active = fold change above about 3.3
STAT1 act conf: STAT1 activation, confirmation assay; 1,200 compounds, 97% hits; activation (% of control), % at 5.7 µM; AID 1262; shares compounds with STAT1 act; NIH 3T3 STAT1-luciferase reporter, IFN-gamma potentiation, luminescence; 100% = IFN-gamma EC80 alone, no compound;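 active = activation above a set limit carried over from the earlier primary STAT1 screen, cut at about 140% in these data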;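 note: simple ratio to median IFN-gamma plus DMSO wells so 0% means no light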
NFkB act STAT1ct: counter-screen for STAT1 activators: NF-kappaB activation; activation (% of control), % at 5.7 µM; HEK293T NF-kB luciferase reporter, TNF-alpha stimulated, luminescence; 100% = TNF-alpha with vehicle only; shares compounds with STAT1 act; AID 1306; 1,200 compounds, 43% hits;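 active = activation above the mean of solvent-only control wells plus 3 SD, set per campaign, cut at about 130% in these data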;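 note: TNF-alpha given at a submaximal dose yielding about 80% of full reporter signal; values are well signal over median control so 100% means no change and 0% no light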
STAT3 act 2: activates human STAT3, counter-screen to STAT1 activators. shares compounds with STAT1 act. U3A cells STAT3-luciferase reporter, IL-6, luminescence; cells lack STAT1; 100 = IL-6 alone, no compound effect. activation (% of control), % at 5.7 µM. 1,200 compounds, 46% hits. AID 1316;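 active = activation above the solvent-only control well mean plus 3 SD, set per plate batch, cut at about 110% in these data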;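 note: 0% = no luminescence and 100% = median IL-6 plus DMSO wells; higher means more STAT3 reporter activation so hits are non-selective activators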
* = called active by the depositor.

What do the screens show for `CCCc1nn(C)c(C(=O)Nc2ccccc2)c1Cl`?
MDM2 E3 inh: -27; Wee1 degr inh: 5; p97 ATPase inh: -3; APP 5'UTR act: 156*; STAT1 act: 170*; NF-kB expr up: 0.6; STAT1 act conf: 199*; NFkB act STAT1ct: 132; STAT3 act 2: 105

Results for O=C(/C=C/c1ccccc1)N1CCCN(C(=O)/C=C/c2ccccc2)CC1 ?
MDM2 E3 inh: -14; Wee1 degr inh: 1; p97 ATPase inh: -1; APP 5'UTR act: 19; STAT1 act: 98; NF-kB expr up: 1.2

Results for O=C(Nc1ccc2c(c1)CCC2)c1ccccc1Br ?
MDM2 E3 inh: -21; Wee1 degr inh: 3; p97 ATPase inh: 3; APP 5'UTR act: 219*; STAT1 act: 154*; NF-kB expr up: 1.1; STAT1 act conf: 218*; NFkB act STAT1ct: 138*; STAT3 act 2: 112*

What do the screens show for `CCOC(=O)CC(=O)Nc1nnc(C(C)C)s1`?
MDM2 E3 inh: -17; Wee1 degr inh: -1; p97 ATPase inh: 5; APP 5'UTR act: -4; STAT1 act: 152*; NF-kB expr up: 1.2; STAT1 act conf: 112; NFkB act STAT1ct: 103; STAT3 act 2: 102

Results for C=C(C)CSc1nncn1/N=C/c1ccc(OC)cc1 ?
MDM2 E3 inh: -7; Wee1 degr inh: 7; p97 ATPase inh: 2; APP 5'UTR act: 33; STAT1 act: 153*; NF-kB expr up: 2.5; STAT1 act conf: 165*; NFkB act STAT1ct: 130; STAT3 act 2: 128*

What do the screens show for `CCOc1ccc(NS(=O)(=O)c2ccc3[nH]cc(C(=O)NCC4CCCO4)c(=O)c3c2)cc1` (stereo not drawn)?
MDM2 E3 inh: -10; Wee1 degr inh: 0; p97 ATPase inh: 1; APP 5'UTR act: 2; STAT1 act: 97; NF-kB expr up: 0.87

What do the screens show for `COc1ccc(C(=O)NCCSc2ccccc2)cc1`?
Wee1 degr inh: 7; p97 ATPase inh: -4; APP 5'UTR act: 128; STAT1 act: 157*; NF-kB expr up: 5.7*; STAT1 act conf: 193*; NFkB act STAT1ct: 96; STAT3 act 2: 112*

What do the screens show for `CN(C)c1ccc(/C=N/N2C(=N)N(c3ccccc3)C(=S)C2=Nc2ccccc2)cc1`?
Wee1 degr inh: 1; p97 ATPase inh: 2; APP 5'UTR act: 180*; STAT1 act: 163*; STAT1 act conf: 185*; NFkB act STAT1ct: 134*; STAT3 act 2: 113*

Results for Nc1ccc2oc(CCc3ccccc3)nc2c1 ?
MDM2 E3 inh: -12; Wee1 degr inh: 2; p97 ATPase inh: 1; APP 5'UTR act: 118; STAT1 act: 161*; NF-kB expr up: 2.6; STAT1 act conf: 177*; NFkB act STAT1ct: 143*; STAT3 act 2: 116*

Results for Cc1cc(Cl)n2ncc(-c3ccccc3)c2n1 ?
MDM2 E3 inh: -18; Wee1 degr inh: 3; p97 ATPase inh: 12

What do the screens show for `c1ccc(-c2noc(C34CC5CC(CC(C5)C3)C4)n2)cc1`?
MDM2 E3 inh: -23; Wee1 degr inh: 0; p97 ATPase inh: 3; APP 5'UTR act: -8; STAT1 act: 104; NF-kB expr up: 1.6

What do the screens show for `O=c1c2ccccc2cnn1Cc1n[nH]c(=S)n1-c1ccccc1`?
MDM2 E3 inh: -1; Wee1 degr inh: 7; p97 ATPase inh: 0; APP 5'UTR act: 13; STAT1 act: 97; NF-kB expr up: 1.3
